Reference: ChEMBL document CHEMBL3593164, “Rational Design and Synthesis of Thioridazine Analogues as Enhancers of the Antituberculosis Therapy” (J Med Chem, 2015)
Values after ≈ are worked out from the molar mass of the structure shown. Active and inactive are the calls of the source. No cut-off for these calls is given here.

Assays:
[1] = system: Mycolicibacterium smegmatis; assay: Antimycobacterial activity against Mycobacterium smegmatis MC2 155 after 3 days by broth microdilution method; type: functional; settings: str. MC2 155, 72 h
Method in brief: (§1)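 Growth inhibition of M. smegmatis mc²155 (ATCC700084) or M. tuberculosis H37Rv (ATCC27294) determined by broth microdilution; MIC in µg/mL. Where no exact MIC was reachable, the highest concentration technically testable is reported as a lower bound.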

PBMC = assay: Cytotoxicity against human PBMC assessed as cell viability after 3 days by AlamarBlue assay; type: cell-based; settings: 72 h
[2] = system: Mycolicibacterium smegmatis MC2 155
[3] = system: Mycobacterium tuberculosis; assay: Antimycobacterial activity against Mycobacterium tuberculosis H37Rv infected in human monocyte-derived macrophages assessed as reduction of colony forming unit at 16 ug/ml after 3 weeks by broth microdilution method in presence of 0.05 ug/ml of isoniazid; type: functional, organism-based
Method in brief: (§2)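 Human monocyte-derived macrophages infected with M. tuberculosis H37Rv; each compound added at a concentration giving ≥90% macrophage viability over 3 days of treatment, alone or combined with INH or RIF at a non-antibiotic inhibitory concentration. The read-out was intracellular killing.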

[4] = system: Mycobacterium tuberculosis; assay: Antimycobacterial activity against Mycobacterium tuberculosis H37Rv infected in human monocyte-derived macrophages assessed as reduction of colony forming unit at 40 ug/ml after 3 weeks by broth microdilution method; type: functional, organism-based; method in brief: as §2
[5] = system: Mycobacterium tuberculosis; assay: Antimycobacterial activity against Mycobacterium tuberculosis H37Rv infected in human monocyte-derived macrophages assessed as reduction of colony forming unit at 1.25 ug/ml after 3 weeks by broth microdilution method; type: functional, organism-based; method in brief: as §2
[6] = system: Mycobacterium tuberculosis; assay: Antimycobacterial activity against Mycobacterium tuberculosis H37Rv infected in human monocyte-derived macrophages assessed as reduction of colony forming unit at 1.25 ug/ml after 3 weeks by broth microdilution method in presence of 0.5 ug/ml of rifampin; type: functional, organism-based; method in brief: as §2
[7] = system: Mycobacterium tuberculosis; assay: Antimycobacterial activity against Mycobacterium tuberculosis H37Rv after 3 days by broth microdilution method; type: functional; settings: 72 h; method in brief: as §1
[8] = system: Mycobacterium tuberculosis; assay: Antimycobacterial activity against Mycobacterium tuberculosis H37Rv infected in human monocyte-derived macrophages assessed as reduction of colony forming unit at 40 ug/ml after 3 weeks by broth microdilution method in presence of 0.5 ug/ml of rifampin; type: functional, organism-based; method in brief: as §2
[9] = system: Mycobacterium tuberculosis; assay: Antimycobacterial activity against Mycobacterium tuberculosis H37Rv infected in human monocyte-derived macrophages assessed as reduction of colony forming unit at 1.25 ug/ml after 3 weeks by broth microdilution method in presence of 0.05 ug/ml of isoniazid; type: functional, organism-based; method in brief: as §2
[10] = system: Mycobacterium tuberculosis; assay: Antimycobacterial activity against Mycobacterium tuberculosis H37Rv infected in human monocyte-derived macrophages assessed as reduction of colony forming unit at 16 ug/ml after 3 weeks by broth microdilution method in presence of 0.5 ug/ml of rifampin; type: functional, organism-based; method in brief: as §2
[11] = system: Mycobacterium tuberculosis; assay: Antimycobacterial activity against Mycobacterium tuberculosis H37Rv infected in human monocyte-derived macrophages assessed as reduction of colony forming unit at 0.078 ug/ml after 3 weeks by broth microdilution method; type: functional, organism-based; method in brief: as §2
[12] = system: Mycobacterium tuberculosis; assay: Antimycobacterial activity against Mycobacterium tuberculosis H37Rv infected in human monocyte-derived macrophages assessed as reduction of colony forming unit at 0.078 ug/ml after 3 weeks by broth microdilution method in presence of 0.05 ug/ml of isoniazid; type: functional, organism-based; method in brief: as §2
[13] = system: Mycobacterium tuberculosis; assay: Antimycobacterial activity against Mycobacterium tuberculosis H37Rv infected in human monocyte-derived macrophages assessed as reduction of colony forming unit at 0.078 ug/ml after 3 weeks by broth microdilution method in presence of 0.5 ug/ml of rifampin; type: functional, organism-based; method in brief: as §2
[14] = system: Mycobacterium tuberculosis; assay: Antimycobacterial activity against Mycobacterium tuberculosis H37Rv infected in human monocyte-derived macrophages assessed as reduction of colony forming unit at 40 ug/ml after 3 weeks by broth microdilution method in presence of 0.05 ug/ml of isoniazid; type: functional, organism-based; method in brief: as §2
[15] = system: Mycobacterium tuberculosis; assay: Antimycobacterial activity against Mycobacterium tuberculosis H37Rv infected in human monocyte-derived macrophages assessed as reduction of colony forming unit at 16 ug/ml after 3 weeks by broth microdilution method; type: functional, organism-based; method in brief: as §2
[16] = Ratio of thioridazine IC50 to compound IC50 for human PBMC; type: ADME, cell-based; settings: PBMC (peripheral blood mononuclear cells), read-out: Ratio IC50

CN1CCCCC1CCn1c2ccccc2c(=O)c2ccccc21 (configuration not stated)
MIC [1]: 64 µg/mL (≈ 200 µM)
IC50 (PBMC): 2.37 µM
RFU [2]: 0.94

c1ccc(CCn2c3ccccc3c3ccccc32)nc1
MIC [1]: > 64 µg/mL
RFU [2]: -0.17

c1ccc2c(c1)c1ccccc1n2CCN1CCCCC1
MIC [1]: > 256 µg/mL
RFU [2]: 0.08

CN1CCCCC1CCn1c(C(=O)NC23CC4CC(CC(C4)C2)C3)cc2cc(Cl)ccc21 (mixture of isomers)
MIC [1]: > 256 µg/mL
RFU [2]: 0.17

COc1ccc(C(C#N)(CCC2CCCCN2C)C(C)C)cc1OC (mixture of isomers)
MIC [1]: > 256 µg/mL
RFU [2]: 0.72

Cc1c(Cc2ccccc2)c(=O)n2c3ccccc3n(CCC3CCCCN3C)c2c1C#N (racemic)
MIC [1]: > 64 µg/mL
RFU [2]: 0.66

COc1ccc(N(CCC2CCCCN2C)C(C)C)cc1OC (racemic)
Activity [3]: Active
Activity [4]: Active
Activity [5]: Active
Activity [6]: Active
MIC [7]: > 256 µg/mL
MIC [1]: > 256 µg/mL
IC50 (PBMC): 265 µM
RFU [2]: 1.17
Activity [8]: Active
Activity [9]: Active
Activity [10]: Active
Activity [11]: Active
Activity [12]: Active
Activity [13]: Active
Activity [14]: Active
Activity [15]: Active

CN1CCCCC1CCn1c2ccccc2c2ccccc21 (racemic)
Activity [3]: Active
Activity [4]: Active
Activity [5]: Active
Activity [6]: Active
MIC [7]: 128 µg/mL (≈ 438 µM)
MIC [1]: 256 µg/mL (≈ 875 µM)
IC50 (PBMC): 30 µM
RFU [2]: 0.95
Activity [8]: Active
Activity [9]: Active
Activity [10]: Active
Activity [11]: Active
Activity [12]: Active
Activity [13]: Active
Activity [14]: Active
Activity [15]: Active
selectivity ratio [16]: 2

CN1CCCCC1CCn1ccc2ccc(Br)cc21 (racemic)
Activity [3]: Active
Activity [4]: Active
Activity [5]: Active
Activity [6]: Active
MIC [7]: > 256 µg/mL
MIC [1]: 64 µg/mL (≈ 199 µM)
IC50 (PBMC): 32.5 µM
RFU [2]: 0.81
Activity [8]: Active
Activity [9]: Active
Activity [10]: Active
Activity [11]: Active
Activity [12]: Active
Activity [13]: Active
Activity [14]: Active
Activity [15]: Active
selectivity ratio [16]: 2

CN1CCCCC1CCn1cnc2ccccc21 (racemic)
Activity [3]: Active
Activity [4]: Active
Activity [5]: Active
Activity [6]: Active
MIC [7]: > 256 µg/mL
MIC [1]: > 256 µg/mL
IC50 (PBMC): 702 µM
RFU [2]: 15.3
Activity [8]: Active
Activity [9]: Active
Activity [10]: Active
Activity [11]: Active
Activity [12]: Active
Activity [13]: Active
Activity [14]: Active
Activity [15]: Active

CN1CCCCC1CCN(c1ccccc1)c1ccccc1 (racemic)
MIC [1]: > 64 µg/mL
RFU [2]: 0.61

COc1ccc(N(CCC2CCCCN2C)c2ccccc2)cc1OC (racemic)
MIC [1]: 256 µg/mL (≈ 722 µM)
RFU [2]: 0.76

CN1CCCCC1CCN1CCCC1 (racemic)
MIC [1]: > 256 µg/mL
RFU [2]: 0.39

CSc1ccc2c(c1)N(CCC1CCCCN1C)c1ccccc1S2 (configuration not stated) [THIORIDAZINE]
MIC [7]: 15 µg/mL (≈ 40.5 µM)
MIC [1]: 30 µg/mL (≈ 81 µM)
IC50 (PBMC): 13.8 µM
RFU [2]: 0.82

COc1ccc(CCN(C)CCCC(C#N)(c2ccc(OC)c(OC)c2)C(C)C)cc1OC (configuration not stated) [VERAPAMIL]
MIC [7]: 512 µg/mL (≈ 1130 µM)
MIC [1]: 800 µg/mL (≈ 1760 µM)
IC50 (PBMC): 117 µM
